Laboratory results as given in ChEMBL document CHEMBL4346658, “sp2-Iminosugar glycolipids as inhibitors of lipopolysaccharide-mediated human dendritic cell activation in vitro and of acute inflammation in mice in vivo” (Eur J Med Chem, 2019).
The source made the active and inactive calls. The calls are words filed in the database; no cut-off is given here.

Assays:
[1] = tested on: Dendritic cell; experiment: Antiinflammatory activity in human dendritic cells assessed as reduction in LPS-induced TNFalpha production at 100 uM pretreated with LPS up to 6 hrs followed by compound addition measured after 24 hrs by ELISA; assay type: functional, cell-based
Procedure, shortened: (§1)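 Monocyte-derived DCs (10^5 per 200 µL) were stimulated with ultrapure E. coli K12 LPS (100 ng mL⁻¹). Compound was added 0.5, 2, 4 or 6 h after LPS. TNF-α in the supernatant was measured by ELISA 24 h after stimulation, as mean ± SD of more than 3 independent assays.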

[2] = tested on: Dendritic cell; experiment: Antiinflammatory activity in human dendritic cells assessed as CD14-TLR-4 co-localization at 100 uM incubated for 30 mins by DAPI staining based confocal microscopy; assay type: functional
Procedure, shortened: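 Monocyte-derived DCs (10^5 per chamber) on poly-L-lysine-coated chamber slides were treated for 30 min, then washed, fixed and permeabilized. They were stained with goat anti-TLR-4 (5 µg mL⁻¹) plus AF488 anti-goat, and anti-CD14-APC, with DAPI nuclei. Confocal imaging gave the Pearson CD14/TLR-4 colocalization coefficient per field of 15–20 cells, from two independent assays.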

[3] = tested on: Dendritic cell; experiment: Antiinflammatory activity in human dendritic cells assessed as reduction in LPS-induced TNFalpha production at 100 uM pretreated with LPS for 30 mins followed by compound addition measured after 24 hrs by ELISA; assay type: functional, cell-based; procedure, shortened: as §1
[4] = tested on: Dendritic cell; experiment: Antiinflammatory activity in human dendritic cells assessed as reduction in LPS-induced TNFalpha production at 100 uM cotreated with LPS measured after 24 hrs by ELISA; assay type: functional, cell-based
Procedure, shortened: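 DCs came from human blood monocytes (Ficoll/Percoll) cultured 5 days with GM-CSF 50 ng ml⁻¹ and IL-4 10 ng ml⁻¹, in RPMI/10% FCS at 37 °C and 5% CO₂. Cells (10^5 per 200 µL) got E. coli K12 LPS (100 ng mL⁻¹) plus compound at the same time. After 24 h, supernatant TNF-α was measured by ELISA, with at least 3 donors and mean ± SEM.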

[5] = tested on: Dendritic cell; experiment: Antiinflammatory activity in human dendritic cells assessed as reduction in CD14 receptor cell surface expression at 100 uM incubated for 30 mins by flow cytometric analysis; assay type: functional, cell-based
Procedure, shortened: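 Monocyte-derived DCs (10^5 in 200 µL complete medium) were exposed for 30 min at 37 °C without LPS. They were then washed, held on ice, stained with anti-CD14-PE, and surface CD14 was read by flow cytometry.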

[6] = tested on: Dendritic cell; experiment: Antiinflammatory activity in human dendritic cells assessed as reduction in LPS-induced CD86 expression on cell surface at 100 uM pretreated with LPS upto 6 hrs followed by compound addition measured after 24 hrs by FACS analysis; assay type: functional, cell-based
[7] = tested on: Dendritic cell; experiment: Antiinflammatory activity in human dendritic cells assessed as reduction in LPS-induced CD83 expression on cell surface at 100 uM pretreated with LPS upto 6 hrs followed by compound addition measured after 24 hrs by FACS analysis; assay type: functional, cell-based

CCCCCCCCCCCCC#CC#CCCCCCCCCC(=O)NC(COCCC(=O)NCCOCCOCCOCCO[C@H]1O[C@H](CO)[C@@H](O)[C@H](O)[C@@H]1O)(COCCC(=O)NCCOCCOCCOCCO[C@H]1O[C@H](CO)[C@@H](O)[C@H](O)[C@@H]1O)COCCC(=O)NCCOCCOCCOCCO[C@H]1O[C@H](CO)[C@@H](O)[C@H](O)[C@@H]1O
inhibition [1]: inactive
Activity [2]: Active
inhibition [3]: Active
inhibition [4]: Active
inhibition [5]: Active
inhibition [6]: inactive
inhibition [7]: inactive
